The subject of the data set is MS2 coat protein. Kind of data set: apparent Kd, MS2 coat protein; higher = weaker binding; RNA-MaP array; FMN 200 µM where present. The gist of the method:
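Stalled E. coli RNA polymerase produced the designs on Illumina sequencing-chip clusters. SNAP-549-labelled MS2 coat protein was added from 0.7 or 1.5 nM, doubling to 3 µM, without and then with constant ligand, in 100 mM Tris-HCl pH 7.5, 80 mM KCl, 4 mM MgCl2, BSA, DTT, yeast tRNA and Tween-20. The apparent Kd is the median of filtered per-cluster fits of green signal normalised to red-channel RNA signal and control-cluster median Fmax.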

The mark [1] stands for this setting: designed as: ON switch for flavin mononucleotide, no ligand.
Setting [2] is: ligand present: flavin mononucleotide, designed as: ON switch for flavin mononucleotide.
[3] abbreviates: designed as: OFF switch for flavin mononucleotide, no ligand.
The mark [4] stands for this setting: ligand present: flavin mononucleotide, designed as: OFF switch for flavin mononucleotide.

Broadly, the apparent Kd is the concentration giving half-maximal binding under the conditions of the assay. For the sequence “GUUUGAUUGUAGAAGGUACUUAAUACUCAUGUUACAUGAGGAUCACCCAUGUUUCUACAUUAUUGUAAGGAUAUACAUAACUCA”, the “apparent Kd” value by setting is: under setting [1], 259 nM; under setting [2], 48.6 nM.

Consider “GGAGCACGCACAGGAUAUCCGGCGGCGCUCGUCGGAGAAGGGUGACAUGAGGAUCACCCAUGUACGUGCAACUCGGUUUGAGAG”, for which the “apparent Kd” value under setting [1] is 105 nM and the “apparent Kd” value under setting [2] came out at 49.2 nM.

In the case of “GCGAUAUUGUAAGGAUAUACUCUGUGAUGAAGAGUAGAAGGUACUUACAUGAGGAUCACCCAUGUUUAACGUGAUACUAAUCGC”, the “apparent Kd” value runs as follows: under setting [1], 541 nM; under setting [2], 210 nM.

Turning to “UUGGACGUCGUAGGAUAUGUAGGAUAUUCCUACAUGAGGAUCACCCAUGUUGACAUGGAAGAAGUACAGAAGGACGAUGUCCAU”, the “apparent Kd” value was determined as 15.9 nM under setting [1] and 4.5 nM under setting [2].

On to “UUUUUUAUGUAAGGAUAUCGAUUAUAUACACAUCCUACAUGAGGAUCACCCAUGUUUUAAUUUAUCGAGAAGGUACAUUGUCUG”, for which the “apparent Kd” value was 34.1 nM under setting [1] and 36.5 nM under setting [2].

On to “GGAUAGGACAGAGGAUAUAAGUGCUAGAGAUACUAGCAAAAUUUCCUCACAUGAGGAUCACCCAUGUAGAAGGCUGUCCUAUCG”, for which the “apparent Kd” value runs as follows: under setting [3], 5.71 nM; under setting [4], 11.3 nM.

Consider “UUAUAAAGAGUGAGGAUAUGCUGGUCCAUGGAUCAGCAGAAGGCACAUGAGGAUCACCCAUGUAAAAUAAUAUU”, for which the “apparent Kd” value reads like this: under setting [3], 18.3 nM; under setting [4], 37.6 nM.

With “CCAGACGUAGGAUAUACAUUUGGGUAAUCCCGCGGAUAAUUACAUGAGGAUCACCCAUGUAGAAGGGCGGUAAA”, the “apparent Kd” value is 38.7 nM under setting [3] and 28 nM under setting [4].

As to “AGCUACGUUUCGUAGCAGUGUCAUCGAGAAGGCCUCAUUACAUGAGGAUCACCCAUGUAAGCAUGGGAGGAUAUCGAUGAUACA”, the “apparent Kd” value is, setting by setting: under setting [1], 36.5 nM; under setting [2], 15.6 nM.

As for “CUCAAACAUGAGGAUCACCCAUGUGUUGUCAUGGGAGGAUAUCUAAGUUCAUUGUAUUCGGGAGAAGGCCUAUGUC”, the “apparent Kd” value stood at 503 nM under setting [1] and 46.5 nM under setting [2].

Turning to “UGGUACUAGGGAGGAUAUGGGAAGAUACAUGAGGAUCACCCAUGUUUAAGAAUGCCGAGAGGCCACUAGAAGGCCCUAGUACCU”, the “apparent Kd” value is 244 nM under setting [1] and 12.4 nM under setting [2].

For the sequence “UAAAAGCAAGGAUAUACAUGAGGAUCACCCAUGUGAGGCUAAGUCUGCCAUGGCUCAGGUAGAAGGUGCGUCGA”, the “apparent Kd” value came to 51.3 nM under setting [3] and 241 nM under setting [4].

For the sequence “GCCUCAGAAUUAAUUGUGAGAAGCAGAAGGCUAUAUCUCAUGUUAAACAUGAGGAUCACCCAUGUAGAGGAUAUGCUAUUACAG”, the “apparent Kd” value is 58.9 nM under setting [3] and 282 nM under setting [4].

Take “UCCCUGUGAGGAUAUCUCUUUGAGUGCGGCGAAUUCAGGUGGGAGAAGGCACAUGAGGAUCACCCAUGUAUUGC”: the “apparent Kd” value is, setting by setting: under setting [3], 40.2 nM; under setting [4], 73 nM.

With “CAAUUUAUAACAGGAUAUGUAAUUCAAUAGAAAAUAGAAGGGUUUUAUACAUGAGGAUCACCCAUGUCAUGUAUCAUAAUUACC”, the “apparent Kd” value by setting is: under setting [3], 143 nM; under setting [4], 122 nM.

As for “UUUGACAGCUAGAGUUGUUAAGUACAUGAGGAUCACCCAUGUCAGGAUAUCCUUCCGCAAUGCGAGGAGAAGGGACAGGGUCCC”, the “apparent Kd” value by setting is: under setting [3], 104 nM; under setting [4], 232 nM.

Take “UGUCUGUCAGGAUAUCCAGAAGAGAAGAAAGUAAGAUGAGUGGAGAAGGGACAUGAGGAUCACCCAUGUAAUUA”: the “apparent Kd” value reads like this: under setting [3], 31 nM; under setting [4], 36.4 nM.

“CUCAGCUCGUCAGGAUAUACGUCACUGCGUCAGCAGUGUGGUAAGAUCACAUGAGGAUCACCCAUGUAGAAGGGACGAGCUGAU”: the “apparent Kd” value runs as follows: under setting [3], 13.7 nM; under setting [4], 278 nM.

Regarding “GCAGGAUAAGUGAGGAUAUACCUCUGGAUACAGAGGUAGAAGGCACAUGAGGAUCACCCAUGUCUAUAACCUGC”, the “apparent Kd” value runs as follows: under setting [3], 15.5 nM; under setting [4], 22.4 nM.

As for “AAUAUAAAGAGCUGGUAAACUCAAACAUGAGGAUCACCCAUGUAGGAUAUCAGCACGAUAAGUGCUGAGAAGGACAUCCAGCUC”, the “apparent Kd” value was 15.9 nM under setting [3] and 15.4 nM under setting [4].

“CCUAUACAUGAGGAUCACCCAUGUCAGGAUAUAGAAAGCUACGGAAUAGGACGUAGCACUAGAAGGGACUGGCU”: the “apparent Kd” value by setting is: under setting [3], 29.2 nM; under setting [4], 43.4 nM.

For the sequence “UGUCGGUGCAGAGGAUAUUACAUGAGGAUCACCCAUGUAUGAACCAAUAGCUGGAAACAGCAAUGUAAGAAGGCUGCUCCGACA”, the “apparent Kd” value under setting [3] was determined as 11.8 nM and the “apparent Kd” value under setting [4] was determined as 168 nM.

On to “AUUUUUAAGGUAGGAUAUAGUAUAAUGAUUUAAUUAGAAGGAUCUCACAUGAGGAUCACCCAUGUAAUAGGAUUACCCAUGUAU”, for which the “apparent Kd” value came to 27.8 nM under setting [3] and 22.7 nM under setting [4].

In the case of “UAAAUUCGAAACAUGAGGAUCACCCAUGUGUUGUGGUUUAUAUAGGAUAUGUGGAUACUUUUUUGACAGAAGGAUGAUGGUACU”, the “apparent Kd” value was found to be 13.2 nM under setting [1] and 10.9 nM under setting [2].

Consider “CCAUGUUAGCAGGAUAUGCUAUUAAUCUUUUAUGCAGAAGGGCUUACAUGAGGAUCACCCAUGUAUUAAGUCAA”, for which the “apparent Kd” value reads like this: under setting [3], 14.1 nM; under setting [4], 47.8 nM.

Regarding “GUGGUCAGACAUGAGGAUCACCCAUGUGGAAUAAAUAAGGGACAGGAUAUUCAAUAUAGGAUAUAGAAGAAGGGUUGGUUGGUG”, the “apparent Kd” value was 96.1 nM under setting [1] and 125 nM under setting [2].

With “GCCAUCGCAUGAGGAUAUCGUCAGGUUUCCUGACGAGAAGGCAUGUCAUAAGACAUGAGGAUCACCCAUGUAGUUAAGAUGGCA”, the “apparent Kd” value under setting [1] came to 658 nM and the “apparent Kd” value under setting [2] is 57 nM.

As for “GUACUGACAGGAUAUACAUGAGGAUCACCCAUGUCCUUGUGCUGACAAAAGUCAGCACGUAGAAGGGUCUGUAC”, the “apparent Kd” value under setting [3] is 22.9 nM and the “apparent Kd” value under setting [4] was determined as 207 nM.

Take “CUUUUGUGAGGAUAUCAGUAGUAAAUUAAUAAAAUUACUACUGAGAAGGCACAUGAGGAUCACCCAUGUUCCUU”: the “apparent Kd” value runs as follows: under setting [3], 14.5 nM; under setting [4], 29.5 nM.

Regarding “UGGAUGGUAUGAGGAUAUGCGCGCGAAACGUGCGCAGAAGGCAUGUCAAUAGACAUGAGGAUCACCCAUGUAUUAUCCAUCCAA”, the “apparent Kd” value runs as follows: under setting [1], 140 nM; under setting [2], 12.5 nM.

In the case of “AGUAUACAUGAGGAUCACCCAUGUCAGUAACUGACAGGAUAUGCGUUGCAUCACUGUAAUGCAGAAGGGUCUUGUA”, the “apparent Kd” value is 507 nM under setting [1] and 115 nM under setting [2].

“CUGUUAUUGAUCCAUUUUUUCAACAUGAGGAUCACCCAUGUGCAGGAUAUCGUGAUUAUUAUCAACGAGAAGGGCAGAUUCACG”: the “apparent Kd” value is, setting by setting: under setting [3], 74 nM; under setting [4], 178 nM.

For “CAUUGCGAAGGAUAUACAUGAGGAUCACCCAUGUGUUUCCUCACGCACGGGAGUAGCGGUAGAAGGUCGCAGAA”, the “apparent Kd” value is, setting by setting: under setting [3], 14.7 nM; under setting [4], 29.4 nM.

In the case of “GGAUAGGACAAAGGAUAUACGUGCUAGAGAUACUAGCAAAAUUUCCUCACAUGAGGAUCACCCAUGUAGAAGGCUGUCCUAUCG”, the “apparent Kd” value was 6.93 nM under setting [3] and 14.7 nM under setting [4].

As to “UGAGCCUCGUGAGGAUAUACAUGAGGAUCACCCAUGUAAAUGAAAGAUACGUCGAAACGACGAAUGUAGAAGGCACGAGGCUCA”, the “apparent Kd” value runs as follows: under setting [3], 18.4 nM; under setting [4], 61.3 nM.

On to “CAGUACUGAGGAUAUACAUGAGGAUCACCCAUGUGAACCAGCUAGGAAACUAGCAAAGGUAGAAGGCAGUACUG”, for which the “apparent Kd” value runs as follows: under setting [3], 21.3 nM; under setting [4], 259 nM.

As to “AAGGCGAGAGGAUAUACAUGAGGAUCACCCAUGUGUCGGCCCUCCGCAUAUGCCUUGUGUAGAAGGCUCCCGAA”, the “apparent Kd” value worked out at 16.5 nM under setting [3] and 22.9 nM under setting [4].

Consider “GGGUACAUCGGAGGAUAUCAUGUAAAUACAUGAGGAUCACCCAUGUCGAUGGAGACAUCGGAGAUUGAGAAGGCCGAUGCACCG”, for which the “apparent Kd” value under setting [1] is 203 nM and the “apparent Kd” value under setting [2] came to 8.97 nM.

As to “CAAAGUUGGUAAGGAUAUCCCACAUUAUUCUGACCCGUGCAAGCUACAUGAGGAUCACCCAUGUGGGAGAAGGUGCGGUAAAGA”, the “apparent Kd” value reads like this: under setting [3], 6.16 nM; under setting [4], 6.11 nM.

Regarding “GCAAAGCCUGACAUGAGGAUCACCCAUGUUAGAUUGUUAUGUCAGGAUAUUGUCUAGACCCUAGACAAGAAGGGAUGCUUUGCU”, the “apparent Kd” value under setting [1] came to 371 nM and the “apparent Kd” value under setting [2] was determined as 26.9 nM.

In the case of “UGGUACUAGGGAGGAUAUGGGAAGAUACAUGAGGAUCACCCAUGUUUAAGAAAGCCGAGAGGCAACUAGAAGGCCCUAGUACCU”, the “apparent Kd” value under setting [1] amounted to 278 nM and the “apparent Kd” value under setting [2] amounted to 13.8 nM.

Turning to “AAUUUAAUACAUGAGGAUCACCCAUGUAAUACUUGUAAGAUCAAGGAUAUCAGCUCGAAUAGAGCUGAGAAGGUGAUCACAUGU”, the “apparent Kd” value amounted to 75.9 nM under setting [1] and 227 nM under setting [2].

For the sequence “ACAUGAUAUGUAGGAUAUCACAUUAAUUGAUUAAUAUAUGAAUAUAGAAUUUGAGAAGGACAUUUACAUGAGGAUCACCCAUGU”, the “apparent Kd” value by setting is: under setting [3], 15.7 nM; under setting [4], 10.8 nM.

For the sequence “CAUCUGUGAGGAUAUGGUGAGUAGUGCCUGAGCGCUGCUCACCAGAAGGCACAUGAGGAUCACCCAUGUAUGAC”, the “apparent Kd” value by setting is: under setting [3], 48.4 nM; under setting [4], 188 nM.

With “UGAAAUCAUGUAGGAUAUGCAUGGCGAAGCUACGCAGAAGGACAUGAGGAUCACCCAUGUUAUAGCUACCAAGUUAGGUGGCAA”, the “apparent Kd” value is 155 nM under setting [3] and 138 nM under setting [4].

Regarding “AAUUUAAUACAUGAGGAUCACCCAUGUAAUACUAGUAAGAUCUAGGAUAUCAGCUCGUUUAGAGCUGAGAAGGAGAUCACAUGU”, the “apparent Kd” value under setting [1] was found to be 86.3 nM and the “apparent Kd” value under setting [2] came out at 26 nM.

Regarding “UCCUUAAACACAGGAUAUCCUGCCGUACAUGAGGAUCACCCAUGUCCGGUCGGAGAAGGGUGGCGAAGGUAUGUGCGAAUUAAG”, the “apparent Kd” value runs as follows: under setting [1], 8.23 nM; under setting [2], 5.41 nM.

For the sequence “GUUUGACAUGAGGAUCACCCAUGUAAGGAUAUACGAGUAGCUGCUAGGUAGUUAGUAUGUAGAAGGUGCGUGUU”, the “apparent Kd” value was 65.7 nM under setting [3] and 62.6 nM under setting [4].

These data come from the EternaBench riboswitch data.
